The list is not random: actives were taken first. Their share in the collection is about 3.1%.
TbHK1 inh – Trypanosoma brucei hexokinase 1 inhibitors, primary screen, biochemical, G6PDH-coupled NADH absorbance, MLSCN library. hexokinase 1 [Trypanosoma brucei]. recombinant TbHK1, G6PDH-coupled NADH A340. inhibition, % at 10 µM. 0.11% of 220,000 active. AID 1430, 2008;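 active = inhibition of 50% or more in the single-dose primary screen; inactive = inhibition below 50%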
HSF-1 act – HSF-1 activators, primary screen, NIH3T3-HGL cells, MG132 stress, luminescence, single point | NIH3T3-HGL HSF-1 luciferase reporter, 8 h; 100% = twice DMSO control signal | activation, % at 9 µM | 1.7% of 300,000 active;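 active = mean replicate activation of at least 50% with a set share of replicates each reaching 50%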
HSF1 inh – HSF1 inhibitors in luciferase reporter cells, primary screen, cell-based, NIH3T3, luminescence; activity change, negative = inhibition, % at 7.5 µM (by protocol); 0.77% of 300,000 active; AID 2098, 2009; NIH3T3-HGL HSE-luciferase, MG132-induced, luminescence 8 h; hits give low values;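 active = more than half of replicate wells show activity change below -50%, luminescence cut by over half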;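 also: luciferase reports HSF-1 transcriptional activity via heat shock element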
Hsp70 activator – Hsp70 transcriptional activators, primary screen, cell-based, HeLa, Hsp70 promoter luciferase, luminescence, 10 µM; 0.04% of 200,000 active; AID 1203, 2008; HeLa Hsp70 promoter luciferase reporter; scaled: vehicle 0, proteasome-inhibitor control 100%; activation, % at 10 µM;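 active = activation above the mean across all tested compounds plus 3 SD, cutoff set per campaign, cut at about 5.5% in these data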
HSP90 refold inh – HSP90 inhibitors, primary screen, cell lysate, luminescence; Heat shock protein HSP 90 (rabbit reticulocyte lysate; luciferase refolding); Rabbit reticulocyte lysate, luciferase refolding luminescence, 3 h; inhibition, % at 5.6 µM; 0.91% of 290,000 active; AID 1789, 2009;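 active = inhibition above the screen-wide mean plus 3 SD, computed separately per campaign, cut at about 16% in these data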;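 also: inhibitors lower the luminescence because luciferase stays unfolded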
HKDC1 inh – HKDC1 hexokinase inhibitors, primary screen, biochemical, fluorescence, uHTS | Q2TB90 | recombinant HKDC1, G6PDH/diaphorase resazurin coupled fluorescence | inhibition, % at 20 µM | 0.16% of 340,000 active | AID 493160, 2011;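 active = inhibition above about 35% when tested at 20 µM, limit read from the data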
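Test system: Recombinant HKDC1 (HK5) hexokinase enzyme, produced in-house | Input: HKDC1 at 5 µg/mL | Buffer or medium: Tris pH 8.0 buffer with MgCl2, Tween-20, BSA, BME | Schedule: 90 min reaction incubation at room temperature, dark | Technique: Resazurin-to-resorufin fluorescence via G6PDH and diaphorase coupling, 525/613 nm | Controls: DMSO wells with and without enzyme mix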
Hsp70 act dose – Hsp70 transcriptional activators, dose response, cell-based, HeLa, Hsp70 promoter luciferase, luminescence, triplicate. 10% of 70 active. calls only at 99 µM. HeLa hsp70.1pr-luc reporter. shares compounds with Hsp70 activator. AID 1252, 2008;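 active = over 50% activation at some tested dose; inactive = under 50% activation at every tested dose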
G6PDH ctr – Leuconostoc G6PDH inhibition, confirmation, counter-screen for TbHK1 inhibitor project, biochemical, DPI cherry-picked compounds, single concentration. inhibition, % at 10 µM. shares compounds with TbHK1 inh. 7% of 210 active. purified G6PDH, NADH absorbance, 1 h. AID 2516, 2010;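 active = at least 50% inhibition in the glucose-6-phosphate dehydrogenase coupled counterscreen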
TbHK1 confirm – TbHK1 inhibitor retest, confirmation, biochemical, DPI cherry-picked primary actives | shares compounds with TbHK1 inh | recombinant TbHK1, G6PDH-coupled NADH A340 absorbance | inhibition, % at 10 µM | 10% of 210 active | AID 2560, 2010;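 active = inhibition of at least 50% in both of the two screening runs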
HSP90 inh confirm – HSP90 inhibitors, confirmation, cell lysate, luminescence | shares compounds with HSP90 refold inh | rabbit reticulocyte lysate, luciferase refolding luminescence, 3 h | 64% of 2,300 active | inhibition, % at 5.9 µM; in the data active = inhibition above about 18%
FLuc counter – firefly luciferase inhibitors, HSP90 counter-screen, confirmation, artefact control for HSP90 inhibitor project, biochemical, luminescence, triplicate. shares compounds with HSP90 refold inh. purified native firefly luciferase. inhibition, % at 5.9 µM. 48% of 2,300 active;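 active = inhibition above the mean inhibition of all tested sample wells plus 3 SD, cut at about 10% in these data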
Target sequence (P08659 whole entry, looked up): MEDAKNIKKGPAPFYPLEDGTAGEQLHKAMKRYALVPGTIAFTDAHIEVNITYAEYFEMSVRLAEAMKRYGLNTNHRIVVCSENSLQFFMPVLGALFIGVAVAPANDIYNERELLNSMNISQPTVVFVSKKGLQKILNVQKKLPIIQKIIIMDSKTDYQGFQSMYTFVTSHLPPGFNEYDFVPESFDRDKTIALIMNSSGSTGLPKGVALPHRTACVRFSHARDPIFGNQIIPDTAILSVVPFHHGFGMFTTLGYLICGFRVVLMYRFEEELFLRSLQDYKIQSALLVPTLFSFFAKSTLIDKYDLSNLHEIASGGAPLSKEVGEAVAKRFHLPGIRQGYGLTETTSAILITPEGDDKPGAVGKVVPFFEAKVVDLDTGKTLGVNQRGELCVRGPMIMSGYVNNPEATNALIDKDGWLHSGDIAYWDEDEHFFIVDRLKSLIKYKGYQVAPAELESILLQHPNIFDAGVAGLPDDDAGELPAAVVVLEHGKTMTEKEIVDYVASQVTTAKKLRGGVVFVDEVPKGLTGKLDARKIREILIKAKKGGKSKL
HKDC1 act conf2 – HKDC1 hexokinase activators, confirmation, biochemical, single concentration; inhibition, % at 20 µM; shares compounds with HKDC1 inh; 14% of 740 active; recombinant HKDC1, G6PDH/diaphorase resazurin fluorescence; hits give low values; AID 504708, 2011;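 active = inhibition at or below a set negative limit, negative inhibition meaning the enzyme was activated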
Large screens that a line does not name were inactive (follow-up assays come after a bar, where shown).

CN(C)Cc1c[nH]c2ccccc12	none (no result: TbHK1 inh, HSF-1 act, HSF1 inh, Hsp70 activator, HSP90 refold inh)
CCc1ccc(N2C(=O)NC(=O)/C(=C\c3cccn3CCOc3ccc(C(C)C)cc3)C2=O)cc1	HSP90 refold inh 31
COC(=O)C1CN(C#N)N(c2ccc(Cl)cc2)C12c1ccccc1-c1ccccc12 (stereo not given)	HSF1 inh -95, Hsp70 activator 6.6, HKDC1 inh 87 | Hsp70 act dose inactive | HKDC1 act conf2 inactive
Cc1ccc(OCCOc2cccc(C=C3C(=O)NC(=O)NC3=O)c2)c(C)c1	HSP90 refold inh 23 (no result: TbHK1 inh, Hsp70 activator) | HSP90 inh confirm 39 | FLuc counter 17
CCOC(=O)c1c(NS(=O)(=O)c2ccccc2)n(CCCOC)c2nc3ccccc3nc12	HSP90 refold inh 22 | HSP90 inh confirm inactive | FLuc counter inactive
CCN(CC)C(=O)c1ccc(NC(=O)c2ccc(-n3cncn3)c([N+](=O)[O-])c2)cc1	none (no result: TbHK1 inh, Hsp70 activator, HSP90 refold inh)
CC1=CC2OC3CC4OC(=O)C=CC=CC(C(C)O)OCC(O)C5(C)OC5C(=O)OCC2(CC1O)C4(C)C31CO1 (stereo not given)	none (no result: TbHK1 inh, HSF-1 act, HSF1 inh, Hsp70 activator, HSP90 refold inh)
COCCCn1c(N)c(C(=O)OCCOC)c2nc3ccccc3nc21	HSP90 refold inh 22 | HSP90 inh confirm inactive | FLuc counter inactive
O=C(c1ccc(N2CC3CC(C2)c2cccc(=O)n2C3)c([N+](=O)[O-])c1)N1CCCC1 (stereo not given)	none
CNc1cc(Cl)c2nonc2c1[N+](=O)[O-]	HSF-1 act 168, Hsp70 activator 18 | Hsp70 act dose inactive
CCCc1[nH]nc2c1C1(C(=O)N(Cc3ccccc3)c3ccccc31)C(C(=O)OC)=C(N)O2 (stereo not given)	HSF-1 act 55
NS(=O)(=O)OC(CCc1ccccc1)C(Cl)(Cl)Cl (stereo not given)	none (no result: TbHK1 inh, Hsp70 activator)
O=C(O)c1[nH]c(=O)[nH]c(=O)c1F	none (no result: Hsp70 activator)
CC(C)(O)/C=C/C(=O)C(C)(O)C1C(O)CC2(C)C3CC=C4C(C=C(O)C(=O)C4(C)C)C3(C)C(=O)CC12C (stereo not given)	HSF-1 act 69, HSF1 inh 69 (no result: TbHK1 inh, Hsp70 activator, HSP90 refold inh)
CCCCCn1c(NC(=O)c2ccco2)c(C(=O)OCC)c2nc3ccccc3nc21	none
CCC(=NCc1ccco1)c1c(O)n(C2CCCCC2)c(=O)[nH]c1=O	HSF-1 act 66
CN1CCN2c3ccc(N)cc3CC3(C(=O)NC(=O)NC3=O)C2C1 (stereo not given)	HSP90 refold inh 20 (no result: Hsp70 activator) | HSP90 inh confirm inactive | FLuc counter inactive
CCn1nc(-c2ccccc2)nc2c(=O)n(C)c(=O)nc1-2	TbHK1 inh 69, HSP90 refold inh 83 (no result: HSF-1 act, HSF1 inh) | G6PDH ctr inactive | TbHK1 confirm inactive
CN1Cc2cnnn2-c2ccccc2C1c1ccccc1 (stereo not given)	none (no result: TbHK1 inh, HSF-1 act, HSF1 inh, Hsp70 activator, HSP90 refold inh)
O=C(CF)NC(NC(=S)Nc1ccccc1O)C(Cl)(Cl)Cl (stereo not given)	HSF-1 act 54
COC(=O)C1=C(c2ccc(F)cc2OCc2ccccc2)C[C@@H]2CC[C@H]1N2C(=O)N1CCOCC1	none (no result: TbHK1 inh, HSF-1 act, HSF1 inh, Hsp70 activator, HSP90 refold inh)
COC1/C=C/C=C(\C)Cc2cc(O)c(Cl)c(c2)N(C)C(=O)CC(OC(=O)C(C)C)C2(C)OC2C(C)C2CC1(O)NC(=O)O2 (stereo not given)	none (no result: TbHK1 inh, Hsp70 activator, HSP90 refold inh)
CCCCNC(=O)c1c(N)n(CCCOC)c2nc3ccccc3nc12	none
CC(=O)Cc1c[nH]c2ccccc12	HSF1 inh -91 (no result: Hsp70 activator, HKDC1 inh)
Cc1ccc(OCCn2cccc2/C=C2/C(=O)NC(=O)N(Cc3ccco3)C2=O)cc1	none (no result: Hsp70 activator)
CCOc1cc(/C=C2\C(=O)NC(=O)N(CCc3ccc(F)cc3)C2=O)ccc1O	HSP90 refold inh 38 (no result: Hsp70 activator) | HSP90 inh confirm inactive | FLuc counter inactive
CC(C)(O)C(=O)Nc1ccc([N+](=O)[O-])c(C(F)(F)F)c1	none (no result: TbHK1 inh, HSF-1 act, HSF1 inh, Hsp70 activator, HSP90 refold inh)
O=C1NC(=O)C(=Cc2cccc(OCCOc3ccccc3)c2)C(=O)N1	none (no result: TbHK1 inh, Hsp70 activator)
Cc1ccc2c(c1)C1CN(C)CCC1N2C(=O)Nc1cccc(C(F)(F)F)c1 (stereo not given)	HSF1 inh -70
O=c1c2ccccc2[se]n1-c1ccccc1	TbHK1 inh 91 | G6PDH ctr inactive | TbHK1 confirm 90 | HKDC1 act conf2 inactive
COc1ccc(Oc2cc(NC(=O)c3nn(C)cc3[N+](=O)[O-])cc([N+](=O)[O-])c2)cc1	HSF1 inh -54
COc1cc2c(cc1OC)CN(c1ccc([N+](=O)[O-])c(C(F)(F)F)c1)CC2	HSF-1 act 121
CCCC[C@@H](C)C[C@@H](C)C(=O)N(C)[C@@H](CC(C)C)C(=O)N[C@H](C(=O)N(C)[C@H](C(=O)N1C[C@@H](O)C[C@H]1C(=O)N1C(=O)C=C[C@@H]1C)C(C)C)C(C)OC(C)=O (stereo not given in full)	none (no result: TbHK1 inh, HSF-1 act, HSF1 inh, Hsp70 activator, HSP90 refold inh)
COc1ccc(NC(=O)c2cn(CCC#N)nc2-c2cccc([N+](=O)[O-])c2)cc1	none (no result: HSF-1 act, HSF1 inh, Hsp70 activator)
C#C[C@]1(O)CC[C@H]2[C@@H]3CCC4=Cc5nc6nc7ccccc7n6cc5C[C@]4(C)[C@H]3CC[C@@]21C	none (no result: TbHK1 inh, HSF-1 act, HSF1 inh, Hsp70 activator, HSP90 refold inh)
COC(=O)C1=C(c2ccc(-c3ccccc3)c(F)c2)C[C@@H]2CC[C@H]1N2C(=O)NC1Cc2ccccc2C1	none (no result: TbHK1 inh, HSF-1 act, HSF1 inh, Hsp70 activator, HSP90 refold inh)

Compound activity: PubChem BioAssay, several laboratories
